Where two headings read alike, the source gives them in different places. One block for each molecule: values may come before it.
Columns and labels:
CYP199A4 [1] = target: T1, CYP199A4 (Rhodopseudomonas palustris, UniProt Q2IU02); experiment: In vitro NADH turnover assay and metabolite analysis; type: biochemical; details: for PFR (product formation rate): WT CYP199A4 0.5 μM, 50 mM Tris, pH 7.4
T1 sequence (Q2IU02 1-410): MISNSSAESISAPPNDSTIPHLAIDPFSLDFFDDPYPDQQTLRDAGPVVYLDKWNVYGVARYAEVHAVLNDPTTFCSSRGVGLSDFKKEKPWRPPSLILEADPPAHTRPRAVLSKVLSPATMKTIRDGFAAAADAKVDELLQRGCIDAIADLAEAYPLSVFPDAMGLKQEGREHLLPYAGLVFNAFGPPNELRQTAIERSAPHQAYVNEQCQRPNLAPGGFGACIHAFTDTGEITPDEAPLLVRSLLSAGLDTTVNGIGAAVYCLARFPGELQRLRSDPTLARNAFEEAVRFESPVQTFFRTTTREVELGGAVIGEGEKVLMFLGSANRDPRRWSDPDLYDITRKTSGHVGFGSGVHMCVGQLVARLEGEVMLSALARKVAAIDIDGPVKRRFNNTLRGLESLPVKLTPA

CYP199A4 [2] = target: T1, CYP199A4; experiment: Spin state determination by UV-vis spectroscopy; type: binding; details: WT CYP199A4, 50 mM Tris, pH 7.4
CYP199A4 [3] = target: T1, CYP199A4; experiment: Dissociation constant determination by UV-vis binding titration
In short: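 UV-vis titration at 30 °C: enzyme diluted to 0.5–2.0 μM in 50 mM Tris, pH 7.4. Substrate was added from 1, 10 or 100 mM stocks in ethanol or DMSO. Soret peak-to-trough absorbance difference was recorded over 700–250 nm. Kd came from fitting ΔA against total substrate concentration to the tight-binding quadratic equation.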

CYP199A4 [4] = target: T1, CYP199A4; details: WT CYP199A4; cited from earlier work
CYP199A4 [5] = target: T1, CYP199A4; details: WT CYP199A4, cited from earlier work
F298V mutant of CYP199A4 [6] = experiment: In vitro NADH turnover assay and metabolite analysis, F298V mutant; type: biochemical, Rhodopseudomonas palustris
In short: (§1)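 Mutant was expressed and purified as for WT, with glycerol removed by gel filtration. NADH was added to ~320 μM, then substrate at 1 mM final. NADH oxidation was followed at A340 (ε 6.22 mM⁻¹cm⁻¹). Values are mean ± S.D., n ≥ 3.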

F182L mutant of CYP199A4 [7] = experiment: Spin state determination by UV-vis spectroscopy, F182L variant; type: binding, Rhodopseudomonas palustris
In short: (§2)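 Mutant was produced and purified as for WT. UV-vis spectra of the substrate-treated enzyme were recorded at 30 °C. The percentage low-to-high-spin shift of the ferric heme was estimated to about ±5%.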

CYP199A4 [8] = target: T1, CYP199A4; details: WT CYP199A4, cited from earlier work; remark: listed apart in the source
F298V mutant of CYP199A4 [9] = experiment: Spin state determination by UV-vis spectroscopy, F298V mutant; type: binding, Rhodopseudomonas palustris
In short: as §2

F182L mutant of CYP199A4 [10] = experiment: In vitro NADH turnover assay and metabolite analysis, F182L mutant; type: biochemical, Rhodopseudomonas palustris
In short: as §1

Compound: O=C(O)c1ccc(C2CCCCC2)cc1 [4‐cyclohexylBA, 4‐cyclohexylbenzoic acid]
Kd (CYP199A4 [4]): 450 ± 50 nM
Coupling (CYP199A4 [5]): 33±2%
NADH oxidation rate (CYP199A4 [5]): 169 ± 11 min⁻¹
PFR (product formation rate) (CYP199A4 [5]): 52 ± 6 min⁻¹
Product selectivity: 4-(1-hydroxycyclohexyl)benzoic acid (benzylic hydroxylation) (CYP199A4 [1]; WT CYP199A4): 24%
Coupling efficiency (F298V mutant of CYP199A4 [6]; F298V mutant): 31±9%
NADH oxidation rate (F298V mutant of CYP199A4 [6]; F298V mutant): 162 ± 55 min⁻¹
Product selectivity: 4-(1-hydroxycyclohexyl)benzoic acid (benzylic hydroxylation) (F298V mutant of CYP199A4 [6]; F298V variant): 34%
High-spin species (F182L mutant of CYP199A4 [7]): 90%
HS [%] (CYP199A4 [8]): ≥95%
High-spin species (F298V mutant of CYP199A4 [9]): ≥ 85%

Compound: CC(C)(C)c1ccc(C(=O)O)cc1 [4‐tert‐butylBA, 4‐tert‐butylbenzoic acid]
Kd (CYP199A4 [4]): 39000 ± 2000 nM
Coupling (CYP199A4 [5]): 100±13%
NADH oxidation rate (CYP199A4 [5]): 227 ± 4 min⁻¹
PFR (product formation rate) (CYP199A4 [5]): 227 ± 32 min⁻¹
HS [%] (CYP199A4 [8]): ≥95%

Compound: COc1ccc(-c2ccc(C(=O)O)cc2)cc1 [4‐(4′‐methoxyphenyl)BA, 4‐(4′‐methoxyphenyl)benzoic acid]
Coupling (percentage of NADH utilised for formation of oxidation products) (CYP199A4 [1]; WT CYP199A4): ≤ 1%
HS [%] (shift from low-spin to high-spin ferric heme) (CYP199A4 [2]): ~10%
Kd (CYP199A4 [3]): 100000 ± 10000 nM

Compound: O=C(O)c1ccc(-c2ccccc2)cc1 [4‐phenylBA, 4‐phenylbenzoic acid]
Kd (CYP199A4 [4]): 1700 ± 100 nM
NADH oxidation rate (CYP199A4 [5]): 902 ± 34 min⁻¹
Coupling efficiency (F182L mutant of CYP199A4 [10]): 30%
NADH oxidation rate (F182L mutant of CYP199A4 [10]): 75 ± 0.3 min⁻¹
Proportion of 4-(3′-hydroxyphenyl)benzoic acid among metabolites (F182L mutant of CYP199A4 [10]; RT 16.2 min): 9%
NADH oxidation rate (F298V mutant of CYP199A4 [6]; F298V mutant): 1030 ± 90 min⁻¹
Oxidation by the F298V mutant (in words) (F298V mutant of CYP199A4 [6]; F298V mutant): unable to oxidise
High-spin species (F182L mutant of CYP199A4 [7]): ~10%
HS [%] (CYP199A4 [8]): 90%
High-spin species (F298V mutant of CYP199A4 [9]): ≥ 85%

Compound: COc1ccc(C(=O)O)cc1 [4‐methoxyBA, 4‐methoxybenzoic acid]
Coupling (CYP199A4 [5]; ref 8c): 91±10%
NADH oxidation rate (CYP199A4 [5]; ref 8c): 1340 ± 30 min⁻¹
PFR (product formation rate) (CYP199A4 [5]; ref 8c): 1220 ± 120 min⁻¹
HS [%] (CYP199A4 [8]; ref 8c): ≥95%

Other lines, results leading:

Coupling (percentage of NADH utilised for formation of oxidation products) (CYP199A4 [1]; WT CYP199A4): 95±11%
PFR (product formation rate) (CYP199A4 [1]): 522 ± 61 min⁻¹
PFR (product formation rate) (CYP199A4 [1]; listed as 4‐Benzylbenzoic acid): 522 min⁻¹
HS [%] (shift from low-spin to high-spin ferric heme) (CYP199A4 [2]): 90%
Kd (CYP199A4 [3]): 5200 ± 250 nM
Compound: O=C(O)c1ccc(Cc2ccccc2)cc1 [4‐benzylBA, 4‐benzylbenzoic acid]

HS [%] (shift from low-spin to high-spin ferric heme) (CYP199A4 [2]): ≥95%
HS [%] (shift from low-spin to high-spin ferric heme) (CYP199A4 [2]; listed as 4‐(3′‐Methoxyphenyl)benzoic acid): ≥ 95%
Kd (CYP199A4 [3]): 600 ± 100 nM
Compound: COc1cccc(-c2ccc(C(=O)O)cc2)c1 [4‐(3′‐methoxyphenyl)BA, 4‐(3′‐methoxyphenyl)benzoic acid]

HS [%] (shift from low-spin to high-spin ferric heme) (CYP199A4 [2]): type II^[c]
HS [%] (shift from low-spin to high-spin ferric heme) (CYP199A4 [2]; listed as 4‐benzoylbenzoic acid): type II
Kd (CYP199A4 [3]): 2300 ± 400 nM
Compound: O=C(O)c1ccc(C(=O)c2ccccc2)cc1 [4‐benzoylBA, 4‐benzoylbenzoic acid]

Source: paper PMC10092897 (Chemistry (Weinheim an Der Bergstrasse, Germany), 2022)
